The text below walks through data of ChEMBL document CHEMBL5257036, “Benzophenone-nucleoside derivatives as telomerase inhibitors: Design, synthesis and anticancer evaluation in vitro and in vivo” (Eur J Med Chem, 2016).

For one assay, the system named is HeLa. The assay is described as follows: Antiproliferative activity against human HeLa cells measured after 48 hrs by MTT assay. The class given is functional, cell-based. The essentials: (§1)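 Cells grown to log phase in RPMI 1640 with 10% FBS, seeded at 3 × 10⁴ cells/mL, and preincubated 24 h at 37 °C, 5% CO₂. Compounds were added at pre-set concentrations to 6 wells each, with doxorubicin as reference, and exposed for 48 h. MTT was then added and absorbance read at 570 nm.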
For orientation: Tetrazolium dyes change colour on reduction, which living cells bring about.

The next assay has as its system SGC-7901. The assay is described as follows: Antiproliferative activity against human SGC-7901 cells measured after 48 hrs by MTT assay. Particulars: SGC-7901, 48 h. The class given is functional, cell-based. In a few lines:
as §1

A further assay concerns SMMC-7721. The assay is described as follows: Antiproliferative activity against human SMMC-7721 cells measured after 48 hrs by MTT assay. The class given is functional, cell-based. The conditions noted are these: SMMC-7721, 48 h. In a few lines:
as §1

A further assay deals with HepG2. The assay is described as follows: Antiproliferative activity against human HepG2 cells measured after 48 hrs by MTT assay. The class given is functional, cell-based. Particulars: HepG2, 48 h. The essentials: as §1
Assay [1] concerns the target Telomerase reverse transcriptase (Homo sapiens, UniProt O14746). Kind of assay: Inhibition of telomerase activity in human SGC-7901 cells incubated for 24 hrs by TRAP-PCR-ELISA assay. The class given is cell-based. In a few lines: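 Extract was mixed with TRAP reaction mix, incubated 25 °C for 30 min, then 35 PCR cycles (94/50/72 °C). Products detected by anti-DIG-peroxidase ELISA at 490 nm; mean ± SD.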
A general note: ELISA stands for enzyme-linked immunosorbent assay.

Chain of Telomerase reverse transcriptase (O14746 whole entry): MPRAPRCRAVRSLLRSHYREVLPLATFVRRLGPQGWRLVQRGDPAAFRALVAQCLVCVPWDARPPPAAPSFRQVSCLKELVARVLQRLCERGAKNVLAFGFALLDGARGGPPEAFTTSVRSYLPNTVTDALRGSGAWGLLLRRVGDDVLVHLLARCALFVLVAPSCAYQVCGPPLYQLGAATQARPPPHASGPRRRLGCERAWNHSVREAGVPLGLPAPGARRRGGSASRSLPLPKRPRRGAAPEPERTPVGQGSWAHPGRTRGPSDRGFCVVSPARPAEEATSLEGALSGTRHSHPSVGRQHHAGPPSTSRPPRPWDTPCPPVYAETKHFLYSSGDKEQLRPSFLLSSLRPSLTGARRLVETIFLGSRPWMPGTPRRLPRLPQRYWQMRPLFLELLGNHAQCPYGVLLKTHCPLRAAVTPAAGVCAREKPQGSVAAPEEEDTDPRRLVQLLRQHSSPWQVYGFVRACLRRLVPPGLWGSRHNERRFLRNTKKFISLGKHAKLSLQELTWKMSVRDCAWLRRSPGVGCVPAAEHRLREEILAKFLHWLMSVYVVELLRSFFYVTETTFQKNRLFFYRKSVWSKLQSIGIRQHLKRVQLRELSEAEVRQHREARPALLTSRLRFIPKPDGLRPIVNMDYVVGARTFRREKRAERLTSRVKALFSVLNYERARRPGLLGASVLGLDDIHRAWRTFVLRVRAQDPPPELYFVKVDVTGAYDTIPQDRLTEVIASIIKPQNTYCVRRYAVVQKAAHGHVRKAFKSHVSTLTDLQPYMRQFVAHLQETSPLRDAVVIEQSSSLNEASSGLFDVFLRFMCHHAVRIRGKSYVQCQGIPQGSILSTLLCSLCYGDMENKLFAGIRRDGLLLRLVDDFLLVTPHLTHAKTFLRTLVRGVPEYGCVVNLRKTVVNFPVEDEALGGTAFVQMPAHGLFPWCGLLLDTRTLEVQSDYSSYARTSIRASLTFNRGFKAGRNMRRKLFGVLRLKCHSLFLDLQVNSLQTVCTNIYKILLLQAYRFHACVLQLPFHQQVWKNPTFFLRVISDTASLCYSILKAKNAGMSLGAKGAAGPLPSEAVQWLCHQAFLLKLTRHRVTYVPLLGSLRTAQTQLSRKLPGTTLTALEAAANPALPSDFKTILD

In the case of `COc1ccc(C(=O)c2ccc([N+](=O)[O-])cc2)cc1OCC(=O)OC[C@@H]1C=C[C@H](n2cc(C)c(=O)[nH]c2=O)O1`, the values for the half-inhibitory concentration (IC50) with HeLa and in the assay on SGC-7901 were 50.2 µM and 48.1 µM, respectively.
In the case of `COc1cccc2c1C(=O)c1c(O)c3c(c(O)c1C2=O)C[C@@](O)(C(=O)CO)C[C@@H]3O[C@H]1C[C@H](N)[C@H](O)[C@H](C)O1` [DOXORUBICIN], the IC50 was 1.95 µM with SMMC-7721, 3.99 µM with HeLa and 3.41 µM in the assay on SGC-7901.
Consider `COc1ccc(C(=O)c2ccc(F)cc2)cc1OC(=O)CCC(=O)OC[C@@H]1C=C[C@H](n2cc(C)c(=O)[nH]c2=O)O1`, for which the IC50 with SMMC-7721 stood at 22.6 µM; in the assay on HeLa, 17.8 µM; in the assay on HepG2 it was 20.3 µM; in the assay on SGC-7901, 8.25 µM.
The like results for `COc1cc(OC)c(C(=O)c2ccc(OC)c(OCC(=O)OC[C@@H]3C=C[C@H](n4cc(C)c(=O)[nH]c4=O)O3)c2)cc1OC` were, in that order, 20.1 µM, 28.6 µM, 28.6 µM and 31.4 µM.
Turning to `COc1cc(OC)c(C(=O)c2ccc(OC)c(OC(=O)CCC(=O)OC[C@@H]3C=C[C@H](n4cc(C)c(=O)[nH]c4=O)O3)c2)cc1OC`, the IC50 in assay [1] came out at 6.43 µM; in the assay on SMMC-7721, 2.86 µM; in the assay with HeLa, 2.65 µM; with HepG2, 6.85 µM; in the assay with SGC-7901 it was 2.27 µM.
`COc1ccc(C(=O)c2ccc(F)cc2)cc1OCC(=O)OC[C@@H]1C=C[C@H](n2cc(C)c(=O)[nH]c2=O)O1`: the concentration for half-maximal inhibition (IC50) with SMMC-7721 is 40.3 µM; in the assay on HeLa it was 36.3 µM; with HepG2, 38 µM; with SGC-7901 it was 29.1 µM.

A word on the IC50: it is the point on the concentration scale where inhibition reaches its midpoint. Lower therefore signals inhibition by little substance.
